Mdm2 MdmX PPI: inhibitors of human Mdm2-MdmX association, primary screen, cell-based, luminescence, split luciferase, SaOS-2, uHTS; AID 485346, 2010; actives 3% (n = 330,000); SaOS-2 split-luciferase Mdm2/MdmX complementation; inhibition, % at 8 µM; Protein Mdm4 (Homo sapiens) + E3 ubiquitin-protein ligase Mdm2 (Homo sapiens), …;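 active means inhibition of at least 50% at 8 µM in the primary screen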
Target sequence (O15151 whole entry, looked up): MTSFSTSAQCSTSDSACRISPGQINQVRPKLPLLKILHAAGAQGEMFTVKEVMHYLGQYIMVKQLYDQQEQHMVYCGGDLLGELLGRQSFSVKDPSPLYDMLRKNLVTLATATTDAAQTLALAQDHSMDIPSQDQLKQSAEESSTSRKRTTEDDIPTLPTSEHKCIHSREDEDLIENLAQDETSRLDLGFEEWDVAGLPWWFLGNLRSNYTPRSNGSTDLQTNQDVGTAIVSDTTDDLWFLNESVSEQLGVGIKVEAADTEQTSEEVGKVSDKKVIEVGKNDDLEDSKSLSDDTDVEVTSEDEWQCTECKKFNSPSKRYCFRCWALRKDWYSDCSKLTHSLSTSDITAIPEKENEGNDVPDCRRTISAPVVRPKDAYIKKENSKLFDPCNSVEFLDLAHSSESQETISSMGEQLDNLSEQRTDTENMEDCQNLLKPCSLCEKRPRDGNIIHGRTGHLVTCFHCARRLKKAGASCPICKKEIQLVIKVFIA
Target sequence (Q00987 whole entry, looked up): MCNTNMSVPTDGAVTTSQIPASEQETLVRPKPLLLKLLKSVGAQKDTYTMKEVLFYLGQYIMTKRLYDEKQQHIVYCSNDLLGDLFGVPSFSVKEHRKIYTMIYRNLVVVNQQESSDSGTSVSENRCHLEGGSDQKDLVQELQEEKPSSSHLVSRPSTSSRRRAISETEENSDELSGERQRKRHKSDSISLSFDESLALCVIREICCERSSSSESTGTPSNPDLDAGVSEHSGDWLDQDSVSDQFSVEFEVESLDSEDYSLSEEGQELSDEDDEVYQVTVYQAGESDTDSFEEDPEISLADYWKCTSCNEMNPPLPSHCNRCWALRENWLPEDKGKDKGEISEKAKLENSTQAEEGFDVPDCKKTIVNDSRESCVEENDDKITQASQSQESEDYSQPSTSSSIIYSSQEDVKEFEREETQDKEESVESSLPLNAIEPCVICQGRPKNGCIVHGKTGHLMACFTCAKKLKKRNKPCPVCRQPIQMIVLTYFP
CSC inhib: cancer stem cell viability inhibitors, primary screen, luminescence; inhibition, % at 7.5 µM; actives 1.1% (n = 300,000); AID 2717, 2010; cancer stem cell-like cells viability; in the data active means inhibition above about 75%; inconclusive means no clear call, values can overlap the other calls; tested in HMLE shEcad cells
T cruzi repl: inhibitors of intracellular T. cruzi growth, primary screen, luminescence, NIH3T3 host cells. T. cruzi beta-gal in NIH3T3, 90 h. AID 1885, 2009. inhibition, % (no concentration beside the values). actives 1.4% (n = 300,000);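 active means mean inhibition across valid replicates above about 55%, limit read from the data; inconclusive means mean below that limit but half or more replicates reach it; inactive means mean below it, under half of replicates reach it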;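 further: signal also drops with host cell toxicity which is not excluded here; higher percent means less beta-gal luminescence so fewer parasites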
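Test system: β-gal T. cruzi (Tulahuen C4) inside NIH/3T3 cells / Quantity: 5,000 cells/well / Measured by: luminescence from GalScreen with 0.05% NP40, read after 60 min / Medium: DMEM plus 2% FBS / Measure: parasite load inhibition, % / Reagent: Tulahuen C4 trypomastigotes, 5000/well / Schedule: co-culture of at least 90 h after 3 h attachment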
SKKanGAS inh: S. pyogenes SKKanGAS growth inhibitors in kanamycin, primary screen, streptokinase expression inhibitor project, SKKanGAS strain, BacTiter-Glo luminescence. 6 h. inhibition, % at 7.5 µM. actives 1.3% (n = 300,000). AID 1662, 2009;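 active means mean replicate score, as percent of positive control median, at least 50; inconclusive means mean below 50 but one replicate at or above 50; inactive means mean and every replicate below 50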;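 further: strain carries kanamycin resistance gene driven by streptokinase promoter and grows in 40 µg/ml kanamycin; loss of luminescence reflects streptokinase promoter inhibition or plain growth inhibition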
aSyn UTR inh: MLPCN primary screen, SNCA 5' untranslated region; alpha-synuclein 5'UTR reporter, inhibitor activity; inhibition, % (tested at 7.5 µM); actives 0.82% (n = 300,000); in the data active means inhibition above about 60%; inconclusive means no clear call, values can overlap the other calls;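 further: H4 neuroglioblastoma cells stably carrying SNCA 5'UTR luciferase fusion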
Mdm2-MdmX conf: Mdm2-MdmX complex disruptors, retested hits, confirmation, luminescence, single concentration. shares compounds with Mdm2 MdmX PPI. actives 55% (n = 10,000). inhibition, % at 8 µM. Mdm2-MdmX binding, luminescent assay; in the data active means inhibition above about 40%
Full FLuc ctr: full-length luciferase signal inhibition, confirmation, counter-screen for Mdm2/MdmX interaction inhibitor project, cell-based, single concentration, SaOS-2. shares compounds with Mdm2 MdmX PPI. SaOS-2 full-length luciferase counterscreen, luminescence. inhibition, % at 8 µM. actives 77% (n = 6,200);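 active means mean inhibition at 8 µM reaching about 37%, which flags the compound as non-specific, limit read from the data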;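 further: p53-null SaOS-2 cells with luciferase driven by a doxycycline-inducible promoter; compound on cells about two nights before reading with doxycycline added after day one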
Hits are given with their value; – = inactive; ? = inconclusive; · = not tested or not shown. In the library only some 5.4% were active in any assay of this set; here they are far more common.

SMILES	Mdm2 MdmX PPI	CSC inhib	T cruzi repl	SKKanGAS inh	aSyn UTR inh	Mdm2-MdmX conf	others
O=C(c1ccc(Cl)c(Cl)c1)N1CCC(=O)N(C(COCc2cccc(C(F)(F)F)c2)Cc2ccccc2)CC1 (stereo not given)	50.7	–	–	–	–	–
O=C(CCNc1cccc(F)c1)c1cc2ccccc2o1	–	–	–	–	–	·
N#C/C(=N\Nc1ccc(Cl)cc1)C(=O)c1ccsc1	69	–	–	–	–	–	Full FLuc ctr=74
NS(=O)(=O)c1ccc(NC(=O)c2cc(-c3cccs3)nc3ccccc23)cc1	87.0	–	–	–	–	–
Cc1cc(C(C)(C)C)cc(C)c1Cn1c2[n+](c3ccc(C(F)(F)F)cc31)CCCCC2	72	–	59	–	–	48	Full FLuc ctr=50
Cc1ccc(CSCC(=O)Nc2ccccc2C(=O)O)cc1	51.5	–	–	–	–	–
CCCC(=O)Nc1sc(C)c(-c2ccc(C(C)CC)cc2)c1C#N (stereo not given)	–	–	–	–	–	·
COc1ccc(Cl)c2sc(N(CCN(C)C)C(=O)CCS(=O)(=O)c3ccc(C)cc3)nc12	–	–	–	–	–	·
O=C(c1cccs1)N1CCN(c2nnc(-c3ccccc3)c3ccccc23)CC1	–	–	–	–	–	·
C/C(=N\NC(=O)C1CCCN(S(=O)(=O)c2ccccc2)C1)c1ccccn1 (stereo not given)	70	–	–	–	67	59	Full FLuc ctr=–
O=C(CCN1C(=O)/C(=C\c2ccccc2F)SC1=S)N1CCCCC1	93	–	–	–	–	67	Full FLuc ctr=105
Cc1cc(C)c2nc(Cl)c(C3NC(=O)c4ccccc4N3)cc2c1 (stereo not given)	–	–	–	–	–	·
Cn1cc(C(=O)NC2CCCCC2)c(=O)c2cc(S(=O)(=O)N3CCOCC3)ccc21	–	–	–	–	–	·
N=c1oc2ccc3ccccc3c2cc1C(N)=S	86.8	–	–	–	–	45.8	Full FLuc ctr=66.3
CCc1ccc(NC(=O)CSc2nc3ccccc3c(=O)n2CCCN2CCC(C)CC2)cc1	86	–	–	–	–	49	Full FLuc ctr=36
COC(=O)C(C)(C(=O)OC)c1ccccc1[N+](=O)[O-]	–	–	–	–	–	·
Cc1nc(C(=O)Nc2ccccc2Cl)cc2c1[nH]c1ccccc12	80.1	–	–	–	–	57.1	Full FLuc ctr=56.1
CN(/N=C/c1ccc(-c2ccc([N+](=O)[O-])cc2)o1)c1ccccc1	–	–	–	–	–	·
Cc1nn(-c2ccc(F)cc2)c(Cl)c1/C=C/C(=O)OCC(=O)Nc1ccc(F)cc1F	–	–	–	–	–	·
CN(C)S(=O)(=O)c1cc(NC(=O)Cn2ccsc2=N)ccc1Cl	–	–	–	–	–	·
COc1ccc(C2=Nn3c(nnc3-c3ccccc3F)SC2)cc1OC1CCCC1	99.8	82.0	·	·	·	86.0	Full FLuc ctr=–
COc1cccc(C(=O)NCc2ccco2)c1OC	–	–	–	–	–	·
Cc1sc2ncnc(NCc3ccccc3)c2c1C	67.4	–	–	–	–	–
Cc1cccc2cc(C#N)c(SCCN3CCCCC3)nc12	–	–	–	–	–	·
Cc1ccc2c(c1)c(/C=C/c1cc[n+](C)cc1)c(C)n2C	83	–	66	–	–	59	Full FLuc ctr=49
SMILES	Mdm2 MdmX PPI	CSC inhib	T cruzi repl	SKKanGAS inh	aSyn UTR inh	Mdm2-MdmX conf	others
C=C1CCC[C@]2(C)C[C@H]3OC(=O)C(CN4CC(C)OC(C)C4)[C@H]3C[C@@H]12 (stereo not given in full)	–	–	–	–	–	·
Cc1nc2cc(-c3ccccc3)nn2c(C)c1CCC(=O)N1CCN(c2ccccc2)CC1	–	–	–	–	?	·
C=CCn1c(O)c(C(CC)=Nc2ccccc2NC(=O)CC)c(=O)[nH]c1=O	–	–	–	–	–	·
COc1ccc(OC)c2sc(N(CCCN(C)C)C(=O)CCS(=O)(=O)c3ccccc3)nc12	82	–	59	–	–	77	Full FLuc ctr=–
COc1ccccc1N1CCN(C2CCCN(C(=O)CCc3c(C)noc3C)C2)CC1 (stereo not given)	–	–	–	–	–	·
CCSc1nnc(NC(=O)CCc2ccc(OC)cc2)s1	–	–	–	–	–	·
O=C(c1ccccc1Cl)N1CCN(c2ncccn2)CC1	–	–	–	–	–	·
C[C@@H]1CN([C@H](C)CO)C(=O)c2cc(NC(=O)Nc3ccc(C(F)(F)F)cc3)ccc2O[C@H]1CN(C)S(=O)(=O)c1ccc(Cl)cc1	85	78	·	·	·	–
O=C(CCCOc1ccc(Cl)cc1)NCCc1ccccc1	–	–	–	–	–	·
CCOc1ccc2nc(C)cc(Nc3cccc([N+](=O)[O-])c3)c2c1	100	–	–	–	–	100	Full FLuc ctr=51
Nc1nonc1-n1nnc(C(=O)N/N=C/c2ccccc2)c1CN1CCc2ccccc21	–	·	–	–	–	·
CSc1ncccc1C(=O)Nc1ccc(S(=O)(=O)N2CCCC2)cc1	–	·	·	·	·	·
CCc1nc2ccccc2c(C(=O)OCC(=O)Nc2cccc(S(=O)(=O)N3CCOCC3)c2)c1C	66	–	–	–	–	75	Full FLuc ctr=45
CN1c2ccccc2C(C)(C)C12CC(c1ccc(S(=O)(=O)N3CCCCC3)cc1)=NO2 (stereo not given)	65	·	–	–	–	74	Full FLuc ctr=74
Cc1ccc(NC(=O)[C@@H]2CCCN2C(=O)c2cccs2)cc1S(=O)(=O)N1CCCCC1	–	·	·	·	·	·
Cc1cc(C)cc(N=Cc2[nH]c3ccc(Br)c(Cl)c3c2O)c1	·	–	–	–	–	·
Cn1c(N)c(C(=O)COC(=O)c2ncc(Cl)c(Cl)c2Cl)c(=O)n(C)c1=O	–	–	–	–	–	·
CN(C)CCOc1ccc2ccccc2c1	–	–	–	–	–	·
COc1ccccc1CN1CCC(CNS(=O)(=O)c2cc(-c3onc(C)c3C)ccc2OC)CC1	51	–	–	–	–	–
CCc1ccc(CCC(=O)Nc2sc3c(c2C#N)CCCC3)o1	50.0	–	–	–	–	67.5	Full FLuc ctr=83.1
Cc1nc2ccccc2n1CSc1ccccc1	–	–	–	–	–	·
O=C(CCN1C(=O)/C(=C/c2cccs2)SC1=S)Nc1ccccc1O	–	–	–	–	–	·
O=[N+]([O-])c1cccc(-c2nc(-c3cccs3)c(-c3cccs3)[nH]2)c1	–	·	–	–	–	·
O=C(CSc1ccc(-c2ccc3c(c2)OCO3)nn1)Nc1nccs1	89.0	–	–	–	–	–
